Test results reported in ChEMBL document CHEMBL5705892, “MK-2206, an allosteric Akt inhibitor, enhances antitumor efficacy by standard chemotherapeutic agents or molecular targeted drugs in vitro and in vivo” (Mol Cancer Ther, 2010).
Calls of active or inactive are those of the source. No cut-off for these calls is given here.

Assays:
NCI-H460 [1] = assay: Synergistic antiproliferative activity against human NCI-H460 cells assessed as combination index at ED50 measured after 72 hrs in presence of gemcitabine by celltiter-glo assay; assay type: functional
NCI-H292 [2] = assay: Antiproliferative activity against human NCI-H292 cells assessed as reduction in cell proliferation measured after 72 hrs by celltiter-glo assay; assay type: functional, cell-based; settings: NCI-H292, 72 h
Outline: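 Cells in RPMI 1640 with 10% heat-inactivated FBS at 37°C and 5% CO₂ were seeded at 2 to 3 × 10³ per well. […] Growth was read as cellular ATP by CellTiter-Glo.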

SK-OV-3 [3] = assay: Synergistic antiproliferative activity against human SK-OV-3 cells assessed as combination index at ED90 treated 24 hrs prior to lapatinib and measured after 72 hrs by celltiter-glo assay; assay type: functional; settings: time 96 hrs
[4] = Toxicity in human PC-3 cells xenografted CD1 nude mouse assessed as body weight loss at 120 mg/kg, po administered 3 times per week for 2 weeks measured on day 15; assay type: organism-based; settings: in vivo, 360 h, time 15 day
Outline: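 Male CD1-nude mice with s.c. PC-3 tumours (50% Matrigel/50% PBS, left flank), randomized at mean 0.2 cm³, n=5/group, treated from 25 d post-implant. Body weight monitored versus vehicle-only controls.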

HCC1954 [5] = assay: Synergistic antiproliferative activity against human HCC1954 cells assessed as combination index at ED90 measured after 72 hrs in presence of lapatinib by celltiter-glo assay; assay type: functional
Outline: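 Cells grown in RPMI 1640 with 10% heat-inactivated FBS at 37°C, 5% CO₂. Seeded at 2 to 3 × 10³ per well; drugs added 24 h later. […] Viability read as cellular ATP by CellTiter-Glo. CI calculated by Chou–Talalay from median-effect plots at ED50, ED75 and ED90.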

NCI-H292 [6] = assay: Induction of apoptosis in human NCI-H292 cells assessed as increase in caspase-3/7 activity measured after 48 hrs in presence of erlotinib by caspase-glo 3/7 assay; assay type: functional, cell-based; settings: dose <= 3.0 µmol/L
Outline: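 Caspase-3/7 activity was measured by Caspase-Glo 3/7 and expressed as fold over DMSO vehicle control. The experiment was done twice.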

SK-BR-3 [7] = assay: Synergistic antiproliferative activity against lapatinib pretreated human SK-BR-3 cells assessed as combination index at ED50 measured after 72 hrs by celltiter-glo assay; assay type: functional
[8] = Effect on total S6 protein expression in human HCC70 cells at 1 umol/L measured after 3 to 24 hrs in presence of lapatinib by Western blot analysis; assay type: toxicity, cell-based; settings: hcc70, 1 µM, time 3-24 hrs, dose 1 µmol/L
Outline: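 HCC70 cells at ~70% confluence were exposed to 1 µmol/L MK-2206, 10 µmol/L lapatinib, or both for 0, 3, 6, 12 or 24 h. Cells were lysed in Tris-HCl pH 7.5/NaCl/1% Triton X-100 with protease and phosphatase inhibitors. Lysates were run on SDS-PAGE and immunoblotted.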

A2780 [9] = assay: Synergistic antiproliferative activity against human A2780 cells assessed as combination index at ED75 measured after 72 hrs in presence of carboplatin by celltiter-glo assay; assay type: functional
Outline: (§1)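 Cells were seeded at 2–3 × 10³ per well in RPMI 1640 with 10% FBS. At 24 h, MK-2206 and the partner drug were added simultaneously at constant concentration ratios spanning each agent's IC₅₀, for 72 h. Growth was read as cellular ATP by CellTiter-Glo. CI was taken from median-effect plots of each agent alone and in combination (Chou–Talalay), at ED₅₀, ED₇₅ and ED₉₀.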

[10] = target: RAC-alpha serine/threonine-protein kinase (Homo sapiens) (UniProt P31749); assay: Inhibition of AKT in human HCC70 cells assessed as reduction in S6 phosphorylation at S240/S244 residues at 1 umol/L measured after 3 to 24 hrs in presence of lapatinib by Western blot analysis; assay type: cell-based; settings: dose 1.0 µmol/L, time 3-24 hrs
Chain of RAC-alpha serine/threonine-protein kinase (Homo sapiens) (P31749 whole entry): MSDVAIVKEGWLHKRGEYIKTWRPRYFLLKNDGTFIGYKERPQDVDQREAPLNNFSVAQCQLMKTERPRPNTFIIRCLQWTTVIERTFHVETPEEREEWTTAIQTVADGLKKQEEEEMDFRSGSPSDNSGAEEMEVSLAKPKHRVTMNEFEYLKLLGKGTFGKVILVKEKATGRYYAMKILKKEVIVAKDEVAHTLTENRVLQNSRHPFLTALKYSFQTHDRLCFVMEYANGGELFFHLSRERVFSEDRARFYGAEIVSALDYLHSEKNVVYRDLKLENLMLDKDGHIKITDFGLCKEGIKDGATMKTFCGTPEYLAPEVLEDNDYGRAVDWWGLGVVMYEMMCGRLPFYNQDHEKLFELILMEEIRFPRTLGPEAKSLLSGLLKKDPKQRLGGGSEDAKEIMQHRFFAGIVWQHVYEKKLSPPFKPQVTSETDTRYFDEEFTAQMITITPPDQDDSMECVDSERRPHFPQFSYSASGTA
Outline: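 HCC70 cells at ~70% confluence were exposed to 10 µmol/L lapatinib, 1 µmol/L MK-2206, or both, for 0, 3, 6, 12 or 24 h. Lysates were prepared in Triton X-100/Tris buffer (pH 7.5) with protease and phosphatase inhibitors. Immunoblots after SDS-PAGE and nitrocellulose transfer were probed for pAkt and pS6.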

A2780 [11] = assay: Synergistic antiproliferative activity against human A2780 cells assessed as combination index at ED90 measured after 72 hrs in presence of camptothecin by celltiter-glo assay; assay type: functional; outline: as §1
NCI-H441 = assay: Synergistic antiproliferative activity against human NCI-H441 cells assessed as combination index at ED25 to ED90 measured after 72 hrs in presence of gemcitabine by celltiter-glo assay; assay type: functional
UMC-11 = assay: Induction of apoptosis in human UMC-11 cells assessed as fold induction of capsase-3/7 activity measured after 24 to 48 hrs in presence of carboplatin by caspase-glo 3/7 assay; assay type: functional; settings: time 24-48 hrs
NCI-N87 = assay: Synergistic antiproliferative activity against human NCI-N87 cells assessed as combination index at ED75 measured after 96 hrs in presence of lapatinib by celltiter-glo assay; assay type: functional
BT-474 = assay: Synergistic antiproliferative activity against human BT-474 cells assessed as combination index at ED50 preincubated for 24 hrs followed by compound washout and subsequent docetaxel addition and measured after 72 hrs by celltiter-glo assay; assay type: functional
Outline: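 Sequential schedule. Cells were seeded at 2 to 3 × 10³ per well in RPMI 1640 with 10% FBS and dosed 24 h after plating. They were exposed to the Akt inhibitor for 24 h, washed free of it, then given docetaxel for a further 72 h. Fixed concentration ratios spanned each agent's IC₅₀. ATP was read by CellTiter-Glo, and Chou–Talalay CI was calculated at ED50, ED75 and ED90.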

SK-BR-3 [12] = assay: Synergistic antiproliferative activity against human SK-BR-3 cells assessed as combination index at ED75 measured after 72 hrs in presence of docetaxel by celltiter-glo assay; assay type: functional
NCI-H460 [13] = assay: Synergistic antiproliferative activity against human NCI-H460 cells assessed as combination index at ED75 measured after 72 hrs in presence of camptothecin by celltiter-glo assay; assay type: functional
[14] = Toxicity in human NCI-H292 cells xenografted CD-1 mouse assessed as weight loss at 360 mg/kg, po administered once a week for 2 weeks starting 2 hrs post-erlotinib treatment and measured on day 16; assay type: organism-based; settings: in vivo, 384 h, time 16 day
Outline: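 Female CD1-nude mice bearing s.c. NCI-H292 tumours (cells in 50% Matrigel/50% PBS, left flank), randomized at mean 0.2 cm³, n=5/group. Body weight monitored; treatment period ended day 16.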

SK-BR-3 [15] = assay: Synergistic antiproliferative activity against lapatinib pretreated human SK-BR-3 cells assessed as combination index at ED90 measured after 72 hrs by celltiter-glo assay; assay type: functional
SK-OV-3 [16] = assay: Synergistic antiproliferative activity against human SK-OV-3 cells assessed as combination index at ED90 measured after 96 hrs in presence of lapatinib by celltiter-glo assay; assay type: functional
HCC1954 [17] = assay: Synergistic antiproliferative activity against human HCC1954 cells assessed as combination index at ED75 treated 24 hrs prior to lapatinib and measured after 72 hrs by celltiter-glo assay; assay type: functional; settings: time 96 hrs
SK-BR-3 [18] = assay: Synergistic antiproliferative activity against human SK-BR-3 cells assessed as combination index at ED75 measured after 96 hrs in presence of lapatinib by celltiter-glo assay; assay type: functional

Cl.NC1(c2ccc(-c3nc4ccn5c(=O)[nH]nc5c4cc3-c3ccccc3)cc2)CCC1
CI50 (NCI-H460 [1]): 0.33
IC50 (NCI-H292 [2]): 5.2 µM
CI90 (SK-OV-3 [3]): 0.18
Activity [4]: Non-Toxic
CI90 (HCC1954 [5]): 0.11
Activity (NCI-H292 [6]): Dose-Dependent Effect
CI50 (SK-BR-3 [7]): 0.18
Activity [8]: Toxic
CI75 (A2780 [9]): 0.43
inhibition [10]: Active
CI90 (A2780 [11]): 0.29
CI (NCI-H441): 0.37
fold change (FC) (UMC-11): 1.1
CI75 (NCI-N87): 0.18
CI50 (BT-474): 1.6
CI75 (SK-BR-3 [12]): 0.7
CI75 (NCI-H460 [13]): 0.39
Activity [14]: Non-Toxic
CI90 (SK-BR-3 [15]): 0.18
CI90 (SK-OV-3 [16]): 0.18
CI75 (HCC1954 [17]): 0.18
CI75 (SK-BR-3 [18]): 0.18
